Screening data from PubChem BioAssay.
Most compounds without a hit are left out; they make up all but 1.3% or so of the library.
Furin inhibitor: blocks human furin protease activity. P09958. purified furin, fluorogenic substrate cleavage. inhibition, % at 20 µM or 30 µM. 220,000 tested, 0.061% active; in the data active = inhibition above about 25%
NR2E3 ag-1: activates human NR2E3 receptor | AID 602229 | CHO-S Gal4-NCOR/VP16-NR2E3 two-hybrid, luciferase | 360,000 tested, 0.35% active | inhibition of corepressor binding, % at 3.98 µM;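 active = inhibition above the mean of all tested compounds plus 3 SD, cut at about 70% in these data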;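 also: 0% = DMSO with NR2E3 transfected cells and 100% = cells lacking NR2E3 construct; higher means lower luciferase signal from less NR2E3 corepressor binding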
EP2 antag: EP2 receptor (human) inhibition | C6 glioma cells expressing human EP2, cAMP TR-FRET; cells stimulated with saturating PGE2 | inhibition, % at 25 µM | 260,000 tested, 0.52% active;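 active = percent inhibition above 40 after rounding to a whole number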;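 also: rat C6 glioma host cells with rolipram phosphodiesterase inhibitor present; the protocol text gives 20 µM as final concentration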
NR2E3 ag-2: agonists of human nuclear receptor NR2E3; Q9Y5X4; GST-NR2E3/biotin-RetCOR TR-FRET, 1536-well; inhibition of corepressor binding, % at 4.78 µM; 320,000 tested, 0.12% active; AID 2300;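 active = percent inhibition above the cutoff of mean plus 3 SD of all tested compounds, set per screening campaign, cut at about 20% in these data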;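 also: 0% = DMSO wells and 100% = biotin wells as full block of FRET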
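Test system: GST-NR2E3 and biotin-RetCOR proteins | Quantity: 1.35 nM GST-tagged NR2E3 final | Medium: Tris pH 7.5 | Also added: 7 nM biotin-RetCOR | Dosing: Compound at 4.8 µM, single dose | Timing: 5 h at 4 °C | Detection: Time-resolved FRET | Read-out basis: Percent inhibition | Benchmarks: Biotin wells as high control, 0.6% DMSO wells as low control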
EP2 mod: modulates human prostaglandin E2 receptor EP2 signaling; 260,000 tested, 0.83% active; induction, % at 25 µM; EP2-expressing cells, cAMP HTRF FRET, PGE2 co-stimulation; P43116;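 active = compounds whose cAMP rise, as percent of the full-agonist control response, exceeds 60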;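 also: rat C6 glioma line stably carrying human EP2 under a CMV promoter; the protocol text gives 20 µM as final concentration; 100% = response of wells given 1 µM PGE2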
GASC-1 inh: human JMJD2C demethylase inhibition | GST-JMJD2C(1-420) H3K9me3 demethylation, DELFIA europium | 330,000 tested, 0.069% active | inhibition, % at 2.35 µM;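 active = more than half of a compound's replicate wells show inhibition beyond 50%, single wells judged on their own value; inconclusive = some, but no more than half, of replicates pass 50% inhibition; inactive = no replicate passes 50% inhibition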;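 also: signal counts dimethyl H3K9 product captured on neutravidin plate; 0% = median of DMSO wells and 100% = 0.3 times that DMSO median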
Target sequence (Q9H3R0 1-420 limits assumed): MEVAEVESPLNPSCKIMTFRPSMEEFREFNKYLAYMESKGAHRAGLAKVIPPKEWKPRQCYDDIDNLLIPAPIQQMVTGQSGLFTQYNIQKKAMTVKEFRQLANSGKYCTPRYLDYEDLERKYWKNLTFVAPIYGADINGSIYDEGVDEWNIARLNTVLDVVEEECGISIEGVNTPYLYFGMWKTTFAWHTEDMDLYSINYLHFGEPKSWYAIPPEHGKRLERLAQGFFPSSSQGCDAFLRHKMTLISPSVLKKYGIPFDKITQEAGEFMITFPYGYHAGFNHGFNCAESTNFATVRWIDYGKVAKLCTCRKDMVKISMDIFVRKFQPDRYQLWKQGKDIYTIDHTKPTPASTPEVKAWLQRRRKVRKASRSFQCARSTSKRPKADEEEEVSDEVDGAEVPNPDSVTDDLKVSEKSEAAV
NR2E3 ag confirm: NR2E3 agonism confirmed in two-hybrid assay | shares compounds with NR2E3 ag-1 | CHO-S mammalian two-hybrid NR2E3-NCOR, luciferase luminescence | inhibition, % at 3.98 µM | 2,300 tested, 51% active | AID 624378;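 active = average inhibition above a cutoff equal to the mean inhibition of all tested compounds plus one SD, cut at about 70% in these data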;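 also: 0% = DMSO in NR2E3 cells and 100% = DMSO in cells lacking NR2E3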
VP16 counter: reduces GAL4-VP16 reporter signal in NR2E3 counterscreen. CHO-S GAL4-VP16 luciferase reporter, luminescence. 2,300 tested, 29% active. shares compounds with NR2E3 ag-1. inhibition, % at 3.98 µM;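 active = mean inhibition above a cutoff equal to the average over all tested compounds plus one standard deviation, cut at about 70% in these data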;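 also: luciferase from a UAS reporter driven by GAL4-VP16 transactivation; 0% = DMSO with VP16-transfected cells and 100% = DMSO with cells lacking VP16; higher means less reporter light so more repression of VP16 activity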
The depositor's hits bear a star; ? = inconclusive; . = not tested or not shown.

SMILES	Furin inhibitor	NR2E3 ag-1	EP2 antag	NR2E3 ag-2	EP2 mod	GASC-1 inh	NR2E3 ag confirm	VP16 counter
CC(C)NC(=O)C1CCCN(S(=O)(=O)c2ccc(Cl)cc2)C1 (stereo unspecified)	.	.	5	.	-44	.	.	.
CN(C)CCN[C@@H]1CCN(Cc2ccc(F)cc2)C[C@H]1O	.	.	6	.	-13	.	.	.
CC(C)(C)C(=O)Nc1cc2nn(-c3ccccc3)nc2cc1Cl	-8	92*	8	.	-39	.	75*	55
O=C(c1cc(COc2c(F)cccc2F)on1)N1CCC(c2ccncc2)CC1	-29	62	8	2	-34	-36	83*	73*
CC(Oc1ccccc1)c1nnc(N)s1 (stereo unspecified)	-18	25	3	0	-21	-2	.	.
Cc1nc2ccc(NS(=O)(=O)c3ccc(F)c(F)c3)cc2s1	.	65	.	3	.	-2	59	46
CCC1CCCCN1C(=O)CSc1nnc(-c2cccnc2)n1-c1ccc(OC)cc1 (stereo unspecified)	.	.	9	.	8	.	.	.
CCNc1nc(N)nc(-c2cc(Cl)ccc2O)n1	-15	-52	8	-2	-33	-2	.	.
CN(C)c1nc2ccccc2cc1CN1CCc2c(nc(N3CCCC3)[nH]c2=O)C1	.	.	.	.	3	.	.	.
Cc1cc(N2CCN(c3ccccc3)CC2)n2ncnc2n1	-28	-18	6	0	-12	8	.	.
CC(C)c1nc2ccccc2c2nn(CC(=O)N3C(C)CCCC3C)c(=O)n12 (stereo unspecified)	.	.	4	.	-45	.	.	.
COc1cccc(/C(O)=C2/C(=O)C(=O)N(CCN(C)C)C2c2ccc(C)o2)c1 (stereo unspecified)	.	.	8	.	11	.	.	.
CCc1nc2ccccc2n1C(C)C(=O)O (stereo unspecified)	.	.	11	.	16	.	.	.
COc1ccccc1N1CCN(C(=O)C2CCCN(S(=O)(=O)c3ccc4c(c3)oc(=O)n4C)C2)CC1 (stereo unspecified)	.	85*	.	1	.	3	66	50
O=C1c2ccc3c4c(ccc(c24)C(=O)N1c1ccc(O)cc1)CC3	.	.	13	.	-18	.	.	.
COc1cnc(-c2ccccn2)nc1N(C)C	-2	63	7	1	-9	10	52	-13
CCC(C)(C)c1ccc(Oc2ccc(N)cc2)cc1	-7	61	11	.	-55	23	60	70
CC(=O)N1CCN(C(=O)c2cccc(S(=O)(=O)N3CCN(c4ccc(F)cc4)CC3)c2)CC1	.	-2	.	-1	.	-2	.	.
COc1cccc(OCCn2cc(C(C)=O)c3ccccc32)c1	.	65	.	5	.	-12	80*	64
Cc1cccc(C)c1N1CCN(C(c2cc3ccccc3o2)c2nnnn2C(C)(C)C)CC1 (stereo unspecified)	.	75*	.	.	.	.	84*	67
O=C(NC[C@@H]1CCCN(C(=O)c2ccn[nH]2)C1)c1ccco1	.	.	13	.	17	.	.	.
O=C(c1cccc(Cl)c1)N1CCCC(c2nc(-c3cccs3)no2)C1 (stereo unspecified)	.	.	14	.	22	.	.	.
O=C1c2ccc3c4c(ccc(c24)C(=O)N1Cc1cccnc1)C(=O)N(Cc1cccnc1)C3=O	-4	.	33	.	-1	.	.	.
O=C(Nc1ccc2c(c1)OCCO2)C(c1ccnc2ccccc12)N1CCN(c2ccc(F)cc2)CC1 (stereo unspecified)	.	-24	.	.	.	.	.	.
Cc1cccc2c1NC(=O)C2(c1ccc(O)cc1)c1ccc(O)cc1	-13	5	12	-1	12	-2	.	.
SMILES	Furin inhibitor	NR2E3 ag-1	EP2 antag	NR2E3 ag-2	EP2 mod	GASC-1 inh	NR2E3 ag confirm	VP16 counter
CN(C)S(=O)(=O)c1ccc(C(=O)Nc2cc(S(=O)(=O)Nc3ccccc3Cl)ccc2N2CCCCC2)cc1	-27	48	6	0	11	-1	85*	63
CC(C)(C)c1ccc(-c2noc(CCC(=O)NCc3ccco3)n2)cc1	-18	77*	8	4	-27	-20	74*	79*
C/C(N)=C(/C#N)C(=O)COC(=O)c1ccncc1	-9	-6	8	-2	-5	1	.	.
CN1c2ncccc2C(=O)NC12CCN(C(=O)c1cc(C(C)(C)C)nn1C)CC2	.	.	4	.	-30	.	.	.
Cc1ccc(NC(=O)c2ccccc2NS(=O)(=O)c2ccc(Cl)s2)cc1S(=O)(=O)N1CCOCC1	-23	90*	12	2	-11	-4	99*	78*
Nc1nn(-c2ccccc2)c2ccc([N+](=O)[O-])cc12	.	-14	.	-4	.	-24	.	.
N#Cc1c(-c2ccccc2)nc(SCc2ccc(Cl)cc2)[nH]c1=O	.	72*	.	6	.	-13	58	36
Nc1nc(-c2ccccn2)nc(N)c1Cc1c(F)cccc1Cl	-7	86*	5	-2	-33	-9	98*	23
COc1cnc(-c2ccccn2)nc1Oc1c(C)cccc1C	-10	57	5	0	27	-11	28	-6
COc1cnc(-c2ccccn2)nc1Sc1c(Cl)cccc1Cl	-21	91*	11	1	12	-4	24	3
C=CCn1c(SCc2ccccc2)nc2scc(-c3ccc(C)o3)c2c1=O	-13	0	10	-2	19	-1	.	.
COc1ccccc1-[n+]1c(C)cc(/C=C2\Sc3ccccc3N2C)cc1C	19	92*	9	-10	-6	-7	97*	83*
O=C(Nc1ccccc1)C1Cc2ccccc2CN1S(=O)(=O)c1cccs1 (stereo unspecified)	.	.	8	.	24	.	.	.
COCCNC(=S)N1CCC(c2nc(-c3ccc(N(C)C)cc3)no2)CC1	-15	-22	25	0	-49	-3	.	.
CC(C)n1c(-c2ccc(C(C)(C)C)cc2)n[nH]c1=S	-11	79*	8	2	37	4	84*	70
CN(C(=O)CSc1cc(C(=O)c2nccn2C)c2ccccc2n1)c1ccccc1	-7	81*	7	-1	-5	0	78*	61
Cc1cc(=O)[nH]c(SCc2cccc3ccccc23)n1	.	71*	.	-2	.	35	80*	57
Cc1cccc(N2CCN(C(=O)C3CCC(CNS(=O)(=O)c4cccs4)CC3)CC2)c1C (stereo unspecified)	.	49	.	6	.	-13	36	51
COc1cccc(N2CCN(c3ncnc4c3[nH]c3ccc(F)cc34)CC2C)c1 (stereo unspecified)	-37	109*	99*	1	-55	6	101*	100*
